OX1R antag-1 = human HCRTR1 antagonism; inhibition, % at 5 µM; AID 434989; 330,000 tested, 0.43% active; CHO/OX1R cells, Fluo-8 calcium fluorescence, orexin A;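 active = inhibition above its plate's threshold, mean inhibition of all tested compounds on the plate plus 3 SD, cut at about 37% in these data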
Target sequence (O43613 whole entry, looked up): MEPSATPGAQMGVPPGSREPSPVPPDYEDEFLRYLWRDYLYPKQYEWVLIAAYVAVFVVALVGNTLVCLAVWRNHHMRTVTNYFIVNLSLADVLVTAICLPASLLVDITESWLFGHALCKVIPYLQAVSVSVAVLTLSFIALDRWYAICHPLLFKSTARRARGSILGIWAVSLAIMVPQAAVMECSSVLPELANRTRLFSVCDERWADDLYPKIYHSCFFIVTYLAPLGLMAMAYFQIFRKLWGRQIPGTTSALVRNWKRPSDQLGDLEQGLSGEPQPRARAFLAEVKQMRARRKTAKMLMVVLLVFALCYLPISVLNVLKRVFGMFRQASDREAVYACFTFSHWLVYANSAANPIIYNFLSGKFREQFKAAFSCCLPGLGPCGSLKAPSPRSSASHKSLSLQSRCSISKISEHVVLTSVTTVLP
TAAR1 ag = agonists of human TAAR1; Q96RJ0; CHO RD-HGA16 TAAR1, Fluo-8 calcium fluorescence; vehicle wells 0%, saturating PEA agonist 100%; activation, % at 3 µM; 360,000 tested, 0.99% active; AID 624467;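 active = activation above the mean activation of all test compounds in the run plus 3 SD, cut at about 38% in these data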
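Signal – calcium-sensitive Fluo-8 signal, excitation 470-495, emission 515-575 nm · System – RD-HGA16 (CHO) cells co-expressing Gα16 and hTAAR1 · Incubation – 17-24 h seeding, 75 min 37 °C dye, 30 min RT · Compound dosing – 3 µM single concentration · Repeats – no replicates (n 1)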
CHO parental Ca = counter-screen: ATP calcium response change in parental CHO cells. 330,000 tested, 0.63% active. inhibition, % at 5.6 µM. AID 463079. parental CHO-K1, ATP-induced calcium, Fluo-8 fluorescence;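 active = inhibition above that plate's mean sample inhibition plus 3 SD, cut at about 26% in these data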
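Test system: untransfected parental CHO cell line; also added: ATP stimulus; dosing: 5.6 µM, single dose; signal: calcium-sensitive Fluo-8 fluorescence; measure: percent inhibition of ATP-evoked calcium rise, normalized to controls; benchmarks: low control ATP plus DMSO, high control DMSO only; replication: one well per compound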
TAAR1 antagonist = human TAAR1 antagonism | Q96RJ0 | 360,000 tested, 1.5% active | AID 624466 | inhibition, % at 3 µM | CHO RD-HGA16 TAAR1, Fluo-8 calcium fluorescence, antagonist;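 active = inhibition above a per-plate cutoff, the mean inhibition of test compounds on that plate plus 3 SD, cut at about 49% in these data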
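System: RD-HGA16 CHO cells with stable hTAAR1 and Gα16 | Probe or stimulus: EC80 β-phenethylamine stimulus | Dosing: 3 µM, single point | Times: Dye loading 75 min at 37 °C, then 30 min room temperature | Measured by: Fluo-8 calcium-sensitive fluorescence | Read-out basis: % inhibition of agonist calcium response | Replicates: n of 1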
OX1R antag-2 = OX1R (human) antagonism; O43613; 330,000 tested, 1.8% active; OX1R-expressing cells, FRET antagonist read-out; inhibition, % at 6.6 µM; AID 485270; in the data active = inhibition mostly above about 38%, no sharp cut-off; inactive = mostly below about 40%
GalR3 antag = blocks the human galanin receptor 3 | AID 651719 | 360,000 tested, 0.44% active | HEK293 GalR3-CNG cAMP membrane potential fluorescence; galR3 body fused to GalR1 C-terminus | inhibition, % at 3 µM;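 active = inhibition above the screen-wide average plus 3 SD, cut at about 13% in these data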;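 note: forskolin and galanin both at EC90 stimulate the cells; cAMP rise reported by CNG channel membrane potential dye signal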
Hits are given with their value; n = inactive; x = not tested or not shown; ! = not confirmed by another sample. This is a sample that favours compounds with a hit; in the whole collection about 4.3% have one here.

SMILES | OX1R antag-1 | TAAR1 ag | CHO parental Ca | TAAR1 antagonist | OX1R antag-2 | GalR3 antag
Cc1cc(C)cc(N2C(=O)NC(=O)/C(=C\c3cccn3-c3ccccc3)C2=O)c1 | n | 42.8 | n | n | n | n
COc1ccc(C(c2nnnn2-c2ccc3c(c2)OCCO3)N2CCC(n3c(=O)[nH]c4ccccc43)CC2)cc1 (stereo not drawn) | x | n | x | 58.9 | x | n
NC(Cc1ccc(F)cc1)c1csc(Nc2ccccn2)n1 (stereo not drawn) | x | 40 | x | n | x | n
Cc1[nH]c2ccc(OC(F)(F)F)cc2c1CCNCc1ccc(Cl)cc1 | x | 38 | x | n | x | n
CCC1C2CC3C4N(C)c5ccccc5C45CC(C2C5O)N3C1O (stereo not drawn) | x | n | x | n | x | n
c1ccc2c(c1)[IH]c1ccccc1-2 | x | n | x | n | x | 85.7
CCOc1ccc(-n2c(O)c(N=Nc3c(C)n(C)n(-c4ccccc4)c3=O)c(=O)[nH]c2=O)cc1 | n | n | n | n | 38.8 | n
NC(=O)c1cc(N2CC2)c([N+](=O)[O-])cc1[N+](=O)[O-] | n | n | n | n | 74 | n
O=CNc1ccc(OP(=O)(Oc2ccccc2)Oc2ccccc2)cc1 | n | n | n | n | n | n
COC1CC(OC2CCC3(C)C(CCC4C3CCC3(C)C(C5=CC(=O)OC5)C(OC(C)=O)CC43O)C2)OC(C)C1OC1OC(COC2OC(CO)C(O)C(O)C2O)C(O)C(O)C1O (stereo not drawn) | n | x | n | x | n | x
CC(=O)OC1C(=O)OCC23CCC4(C)OC4C2OC2CC(OC(=O)C=CC=CC(=O)OCCC1C)C3(C)C21CO1 (stereo not drawn) | x | n | x | 64.8 | x | n
CN1C2(C)c3ccccc3C1(c1ccccc1)c1ccccc12 | x | n | x | n | x | n
CCCCc1nc(N2CCNCC2)c(C#N)c2c1CSC(C)(C)C2 | n | 40 | n | n | n | n
CCN1/C(=C\C=C\C2=[N+](CC)c3ccccc3C2(C)C)C(C)(C)c2ccccc21 | 108 | x | 100 | x | n | x
COC(=O)C1=C(c2ccccc2OCc2ccccc2)C[C@@H]2CC[C@H]1N2C(=O)NCc1cccc(F)c1 | n | n | n | n | 41 | n
Cc1cc(N2CCNC[C@@H]2C)ccc1N1CC[C@@H](O)C1 | x | n | x | n | x | n
CC(=O)Nc1cc(C(=O)N2CCC3(CC2)OCCO3)ccc1Sc1ccc(F)cc1 | n | n | n | n | n | n
CCCCn1c(O)c(C(C)=NCc2ccco2)c(=O)[nH]c1=O | n | n | n | n | n | n
O=C(NCCN1CCC2(CC1)C(=O)NCN2c1ccccc1)c1cc(C(F)(F)F)ccc1C(F)(F)F | x | n | x | n | x | n
Clc1ccc(C[n+]2c(-c3ccccc3)cc(-c3ccccc3)cc2-c2ccccc2)cc1 | 63.3 | n | 63.2 | n | n | n
O=C(NC1CCCCC1)N1Cc2ccc(Br)cc2-n2nncc2C1 | x | n | x | n | x | n
CN(C(=O)COC(=O)c1cn(C)c2ccccc12)C1CCCCC1 | n | n | n | n | 38.1 | n
COC12C(COC(N)=O)C3=C(C(=O)C(C)=C(N)C3=O)N1CC1C2N1C (stereo not drawn) | n | n | n | n | 57 | n
O=C1NCN(c2ccccc2)C12CCN(C(c1ccccc1OC(F)(F)F)c1nnnn1-c1ccc3c(c1)OCCO3)CC2 (stereo not drawn) | x | n | x | n | x | n
CN(C)C(=O)Oc1ccc([N+](=O)[O-])cc1 | n | n | n | n | n | n
SMILES | OX1R antag-1 | TAAR1 ag | CHO parental Ca | TAAR1 antagonist | OX1R antag-2 | GalR3 antag
CCN(CC)CCC(=O)O[C@H]1CC[C@]2(C)C3CC[C@@]4(C)C(CC[C@]4(C)O)C3CC[C@H]2C1 (stereo partly drawn) | n | 42.6 | n | 60.0 | n | n
COC(=O)C(O)(c1ccc(NC(=S)NC(=O)c2ccc(Cl)cc2Cl)cc1)C(F)(F)F (stereo not drawn) | n | 48 | n | 54 | n | n
COC(COC(N)=O)C1=C(N2CC2)C(=O)C(C)=C(N2CC2)C1=O (stereo not drawn) | x | n | x | n | x | n
ClC1C(Cl)C(Cl)C(Cl)C(Cl)C1Cl (stereo not drawn) | n | n | n | n | n | x
O=[N+]([O-])c1cccc(NP(=O)(Oc2ccccc2)Oc2ccccc2)c1 | n | n | n | 58.2 | n | n
Cc1cccc(OP(=O)(Oc2ccccc2)OC(c2ccccc2)C(F)(F)F)c1 (stereo not drawn) | n | n | n | 50.7 | n | n
Cc1[nH]c2ccc(OC(F)(F)F)cc2c1CCNCc1cccc([N+](=O)[O-])c1 | n | 44 | 29 | 49 | n | n
O=C(c1c[nH]cc1-c1ccccc1)c1cccc2ccccc12 | n | n | 39.8 | n | n | n
COc1ccc2[nH]c(C)c(CCNCc3cccnc3)c2c1 | n | n | n | n | n | n
COc1ccc(-c2ccc3c(c2)CN(C(=S)NCCc2ccccc2)Cc2cnnn2-3)cc1 | x | n | x | n | x | n
C[C@@H]1CN([C@@H](C)CO)C(=O)CCCn2cc(nn2)CO[C@H]1CN(C)C(=O)Oc1cccc2ccccc12 | x | n | x | n | x | n
CC(C)C(O)(C(=O)OCC1=CCN2CCC(O)C12)C(C)O (stereo not drawn) | x | n | x | n | x | n
Nc1c(C(=O)NCCCc2ccccc2)c2nc3ccccc3nc2n1Cc1cccs1 | n | 37 | n | n | n | n
CCOC(=O)c1c(NC(=O)c2c(N)n(CCCOC)c3nc4ccccc4nc23)sc2c1CCCC2 | n | n | n | n | n | n
NC(Cc1ccc(Cl)cc1)c1csc(Nc2ccccn2)n1 (stereo not drawn) | x | 44 | x | n | x | n
NC(Cc1ccccc1)c1csc(Nc2ccccn2)n1 (stereo not drawn) | x | n | x | n | x | n
CC(=O)Nc1ccc([As](=O)(O)c2ccc([N+](=O)[O-])cc2)cc1 | n | n | n | n | 67 | n
Cn1cc(C(=O)OCC(=O)NC2CCCC2)c2ccccc21 | n | n | n | n | n | n
Clc1ccc(COC(Cn2ccnc2)c2ccc(Cl)cc2Cl)c(Cl)c1 (stereo not drawn) | 39! | n | 43! | 53! | 25! | x

High-throughput results deposited in PubChem by The Scripps Research Institute Molecular Screening Center.
